# Active and inactive are the calls of the source. No cut-off for these calls is given here.
# How the values were obtained:
# [1] = molecular target: Translocator protein (Rattus norvegicus) (UniProt P16257); assay: (§1) Displacement of [3H]PK11195 from TSPO in rat kidney mitochondrial membrane after 90 mins by liquid scintillation counting method; format: cell membranes
# Outline: (§2)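 TSPO binding by radioligand displacement of the TSPO-selective [3H]PK11195 across a concentration range; Ki derived.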
# Translocator protein = Translocator protein (Rattus norvegicus, UniProt P16257); assay: as §1; format: cell membranes; outline: as §2
# [2] = Antiproliferative activity against human U87MG cells expressing wild type p53 after 48 hrs by MTS assay; conditions: U-87 MG
# [3] = Antiproliferative activity against human U343MG cells expressing wild type p53 after 48 hrs by MTS assay; conditions: U-343MG
# T98G = assay: Growth inhibition of human T98G cells expressing p53 mutant after 48 hrs by MTS assay relative to control; format: functional
# Outline: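 Wild-type p53 U87MG and U343MG cells and mutant-p53 T98G cells were treated with a range of compound concentrations, using the same protocol for each line. Viability was read by MTS assay, and the 48 h treatment with 100 nM–10 µM is stated for U87MG. Results are given as percent inhibition or viable cells versus control, with IC50 taken from concentration–response curves.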
# Homo sapiens = organism: Homo sapiens; assay: Growth inhibition of human U87MG-derived CSC at 100 uM after 7 days by MTS assay relative to control; format: functional
# Outline: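 Glioma CSC viability measured after 24 h and after prolonged (seven-day) exposure, at concentrations up to 100 µM; CSC depletion expressed versus control.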
# [4] = Growth inhibition of human U87MG cells at 50 uM after 72 hrs by MTS assay relative to control; format: functional, U-87MG ATCC; conditions: U-87 MG, read-out: GI
# Outline: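 U87MG cells were exposed to temozolomide (50 µM) alone or combined with 100 nM dual inhibitor for at least 72 h. Viability was measured and expressed as reduction relative to untreated control.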
# [5] = Antiproliferative activity against human MSC at 10 uM after 48 hrs by MTS assay
# Outline: (§3)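 Non-tumoural human mesenchymal stem cells exposed to 100 nM-10 µM for 48 h; viability read by MTS assay.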
# [6] = Antiproliferative activity against human MSC at 0.01 to 10 uM after 48 hrs by MTS assay; conditions: in the assay text read “0.1 to 10 uM” for “0.01 to 10 uM”; outline: as §3
# Sequence of Translocator protein (Rattus norvegicus) (P16257 whole entry, looked up): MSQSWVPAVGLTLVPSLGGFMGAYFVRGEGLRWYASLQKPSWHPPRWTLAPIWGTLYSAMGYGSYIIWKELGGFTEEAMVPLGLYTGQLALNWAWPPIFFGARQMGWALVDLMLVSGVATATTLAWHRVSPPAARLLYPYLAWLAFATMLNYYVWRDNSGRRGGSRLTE
# Sequence of Translocator protein (P16257 whole entry, looked up): as above
Compound,inhibition [1],Ki (Translocator protein),IC50 [2],IC50 [3],growth inhibition (GI) (T98G),growth inhibition (GI) (Homo sapiens),inhibition of growth at 50 µM [4],Activity [5],Activity [6]
COC(=O)[C@H](CC(C)C)NC(=O)[C@@H](NC(=O)C(=O)c1c(-c2ccccc2)[nH]c2ccccc12)C(C)C,Dose-dependent effect,365 nM,,,,,,,
CC[C@H](C)[C@H](NC(=O)[C@@H](NC(=O)C(=O)c1c(-c2ccccc2)[nH]c2ccccc12)C(C)C)C(=O)OC,Dose-dependent effect,783 nM,,,,,,,
COc1ccc(C2=NC(c3ccc(Cl)cc3)C(c3ccc(Cl)cc3)N2C(=O)N2CCNC(=O)C2)c(OC(C)C)c1 (centres undefined),,,6500 nM,12600 nM,inactive,45%,,,
CC[C@H](C)[C@H](NC(=O)C(=O)c1c(-c2ccccc2)[nH]c2ccccc12)C(=O)N[C@H](C(=O)OC)[C@@H](C)CC,Dose-dependent effect,1000 nM,,,,,,,
Cn1nnc2c(C(N)=O)ncn2c1=O [TEMOZOLOMIDE],,,,,,,55%,,
CCOC(=O)[C@H](Cc1ccccc1)NC(=O)[C@H](CC(C)C)NC(=O)C(=O)c1c(-c2ccccc2)[nH]c2ccccc12,Dose-dependent effect,430 nM,2600 nM,2100 nM,inactive,65%,,Toxic,Non-toxic
